Reference: ChEMBL document CHEMBL1122426, “Radioiodine-labeled N,N-dimethyl-N'-(2-hydroxy-3-alkyl-5-iodobenzyl)-1,3-propanediamines for brain perfusion imaging” (J Med Chem, 1983)

Tests used:
Rattus norvegicus [1] = assay: Biodistribution of I-125 labeled compound in rat blood, 1 hr after intravenous injection. value expressed in average % dose per organ; value may range from 0.92 to 1.31; type: ADME, organism-based; conditions: in vivo
Rattus norvegicus [2] = species: Rattus norvegicus; assay: Effect of specific activity of compound on biodistribution in rats lungs after injection at the dose of 0.025 mg value expressed in average % dose per organ; value may range from 12.0 to 14.5; type: ADME, organism-based, Lung; conditions: in vivo
Method in brief: (§1)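 Rats received an intravenous injection of the I-125 labeled diamine with added unlabeled carrier (6.25, 2.5, 0.25 or 0.025 mg per dose). At 1 h, organs were counted. Percent dose per organ came from comparing tissue radioactivity with diluted aliquots of the injected dose. Values are the average and range of 3 rats. Brain/blood ratio was taken from % dose per gram, calculated using mean organ weights (brain 1.65 g; blood 18 g).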

Rattus norvegicus [3] = assay: Biodistribution of I-125 labeled compound in rat thyroid, 1 hr after intravenous injection. value expressed in average % dose per organ; value may range from 0.17 to 0.23; type: ADME, organism-based, Thyroid gland; conditions: in vivo
Rattus norvegicus [4] = species: Rattus norvegicus; assay: Effect of specific activity of compound on biodistribution in rats heart 1 hr after injection at the dose of 6.25 mg value expressed in average % dose per organ; value may range from 0.30 to 0.36; type: ADME, organism-based; conditions: in vivo; method in brief: as §1
Rattus norvegicus [5] = species: Rattus norvegicus; assay: Effect of specific activity of compound on biodistribution in rats thyroid 1 hr after injection at the dose of 2.5 mg value expressed in average % dose per organ; value may range from 0.12 to 0.14; type: ADME, organism-based, Thyroid gland; conditions: in vivo; method in brief: as §1
Rattus norvegicus [6] = species: Rattus norvegicus; assay: Effect of specific activity of compound on biodistribution in rats brain to blood ratio 1 hr after injection at the dose of 2.5 mg value expressed in % dose per gram ratio; type: ADME, organism-based; method in brief: as §1
Rattus norvegicus [7] = assay: Biodistribution of I-125 labeled compound in rat lungs, 1 hr after intravenous injection. value expressed in average % dose per organ; value may range from 10.6 to 15.1; type: ADME, organism-based, Lung; conditions: in vivo
Rattus norvegicus [8] = assay: Biodistribution of I-125 labeled compound in rat lungs, 2 min after intravenous injection. value expressed in average % dose per organ; value may range from 15.7 to 18.7; type: ADME, organism-based, Lung; conditions: in vivo
[9] = Biodistribution of […] compound in a monkey blood. 1 hr after intravenous injection. the value expressed in%dose/organ; type: ADME, organism-based; conditions: simiiformes, in vivo
Method in brief: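 Monkey sedated with ketamine and anesthetized with nembutal, then given ~100 μCi [125I] label (~7 mCi/mg) intravenously. Killed 1 h later by nembutal overdose. Organs dissected, weighed and counted. % dose per organ found against diluted injected-dose aliquots; % dose per gram also reported; brain/blood from per-gram values. Single animal.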

Rattus norvegicus [10] = species: Rattus norvegicus; assay: Effect of specific activity of compound on biodistribution in rats muscle 1 hr after injection at the dose of 2.5 mg value expressed in average % dose per organ; value may range from 12.7 to 18.3; type: ADME, organism-based, Muscle tissue; conditions: in vivo; method in brief: as §1
[11] = Biodistribution of [125I]- compound in a monkey lungs.1h after intravenous injection. the value expressed in%dose/organ; conditions: simiiformes, in vivo
[12] = Biodistribution of [125I]- compound in a monkey thyroid. 1 hr after intravenous injection. the value expressed in %dose/organ; conditions: simiiformes, in vivo

SMILES: Cc1cc(I)cc(CNCCCN(C)C)c1O
- Average dose per organ (Rattus norvegicus [1]): 1.1%
- Average dose per organ (Rattus norvegicus [2]): 12.8%
- Average dose per organ (Rattus norvegicus [3]): 0.19%
- Average dose per organ (Rattus norvegicus [4]): 0.33%
- Average dose per organ (Rattus norvegicus [5]): 0.13%
- Ratio (Rattus norvegicus [6]): 37.3%
- Average dose per organ (Rattus norvegicus [7]): 11.7%
- Average dose per organ (Rattus norvegicus [8]): 16.9%
- Dose per organ [9]: 1.23%
- Average dose per organ (Rattus norvegicus [10]): 16.2%
- Dose per organ [11]: 33%
- Dose per organ [12]: 0.333%
